Laboratory results: ChEMBL document CHEMBL2176939, “Rapid discovery of highly potent and selective inhibitors of histone deacetylase 8 using click chemistry to generate candidate libraries” (J Med Chem, 2012)
Active and inactive are the calls of the source. The rule behind the calls is not given here.

Key:
[1] = Growth inhibition of human PBMC PB-O cells incubated for 72 hrs by MTS assay; assay type: cell-based
How it was run: (§1)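 Cells plated at 2 × 10⁵ cells/well in culture medium and exposed to inhibitor for 72 h at 37 °C under 5% CO₂. MTS was then added for 2 h, with absorbance read at 490 nm against a 650 nm reference. Wells were also read at compound addition (T₀). % growth = 100[(T − T₀)/(C − T₀)], or […]. GI₅₀ is where % growth = 50.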

[2] = tested on: MT2; experiment: Growth inhibition of human MT2 cells incubated for 72 hrs by MTS assay; assay type: functional; details: MT2, 72 h; how it was run: as §1
[3] = tested on: HH; experiment: Growth inhibition of human HH cells incubated for 72 hrs by MTS assay; assay type: functional; how it was run: as §1
[4] = tested on: MT4; experiment: Growth inhibition of human MT4 cells incubated for 72 hrs by MTS assay; assay type: functional; details: MT4, 72 h; how it was run: as §1
[5] = Growth inhibition of human PBMC PB-N cells incubated for 72 hrs by MTS assay; assay type: cell-based; how it was run: as §1
[6] = Growth inhibition of human LAN1 cells incubated for 72 hrs by MTS assay; assay type: functional; details: LAN1, 72 h; how it was run: as §1
[7] = molecular target: Histone deacetylase (Homo sapiens) (UniProt Q13547+O15379+Q9UBN7+Q92769+Q9UQL6+Q8WUI4+Q9BY41+Q96DB2+P56524+Q9UKV0+Q969S8); experiment: Inhibition of HDAC in human HeLa cells nuclear extracts at 3 uM by fluorometric assay; assay type: cell-free
How it was run: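 Total HDAC activity of HeLa nuclear extract was measured with a commercial fluorometric deacetylase kit, following the supplier's protocol. Compounds were screened at 3 μM, including crude click-reaction triazoles diluted without purification. Fluorescence was read at ex 360 / em 460 nm, and % inhibition was calculated relative to uninhibited control wells.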

[8] = tested on: Jurkat; experiment: Growth inhibition of human Jurkat cells incubated for 72 hrs by MTS assay; assay type: functional; how it was run: as §1
[9] = tested on: NB1; experiment: Growth inhibition of human NB-1 cells incubated for 72 hrs by MTS assay; assay type: functional; details: NB1, 72 h; how it was run: as §1
[10] = molecular target: Histone deacetylase 4 (Homo sapiens, UniProt P56524); experiment: Inhibition of HDAC4 by fluorometric assay
Histone deacetylase 4, sequence (P56524 whole entry): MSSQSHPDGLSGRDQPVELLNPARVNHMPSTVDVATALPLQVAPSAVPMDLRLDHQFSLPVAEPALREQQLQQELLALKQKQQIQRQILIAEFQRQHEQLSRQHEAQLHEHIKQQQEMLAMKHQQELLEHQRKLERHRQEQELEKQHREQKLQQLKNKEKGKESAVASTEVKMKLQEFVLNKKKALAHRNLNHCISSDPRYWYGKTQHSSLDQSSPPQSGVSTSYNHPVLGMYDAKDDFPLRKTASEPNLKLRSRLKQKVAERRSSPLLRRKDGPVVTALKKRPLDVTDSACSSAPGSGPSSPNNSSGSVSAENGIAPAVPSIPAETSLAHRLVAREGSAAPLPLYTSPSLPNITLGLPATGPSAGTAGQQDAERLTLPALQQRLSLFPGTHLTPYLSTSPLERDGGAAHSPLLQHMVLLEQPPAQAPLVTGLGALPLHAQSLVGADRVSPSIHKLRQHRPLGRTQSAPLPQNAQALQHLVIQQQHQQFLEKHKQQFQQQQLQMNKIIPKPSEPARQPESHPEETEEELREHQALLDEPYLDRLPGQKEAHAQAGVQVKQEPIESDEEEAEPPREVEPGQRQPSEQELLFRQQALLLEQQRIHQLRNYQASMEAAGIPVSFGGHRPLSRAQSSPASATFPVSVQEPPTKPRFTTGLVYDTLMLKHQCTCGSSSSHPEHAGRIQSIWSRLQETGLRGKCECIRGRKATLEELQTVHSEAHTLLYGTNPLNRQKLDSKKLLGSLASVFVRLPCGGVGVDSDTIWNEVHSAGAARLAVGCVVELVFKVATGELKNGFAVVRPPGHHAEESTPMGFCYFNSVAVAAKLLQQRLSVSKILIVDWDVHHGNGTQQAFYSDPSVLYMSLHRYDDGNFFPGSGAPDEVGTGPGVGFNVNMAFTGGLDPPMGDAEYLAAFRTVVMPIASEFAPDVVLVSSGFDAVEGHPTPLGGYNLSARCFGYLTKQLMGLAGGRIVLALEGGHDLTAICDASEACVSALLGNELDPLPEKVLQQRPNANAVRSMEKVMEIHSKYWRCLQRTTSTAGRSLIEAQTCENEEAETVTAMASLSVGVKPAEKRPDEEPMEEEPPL

[11] = molecular target: Histone deacetylase 2 (Homo sapiens, UniProt Q92769); experiment: Inhibition of HDAC2 by fluorometric assay
Histone deacetylase 2, sequence (Q92769 whole entry): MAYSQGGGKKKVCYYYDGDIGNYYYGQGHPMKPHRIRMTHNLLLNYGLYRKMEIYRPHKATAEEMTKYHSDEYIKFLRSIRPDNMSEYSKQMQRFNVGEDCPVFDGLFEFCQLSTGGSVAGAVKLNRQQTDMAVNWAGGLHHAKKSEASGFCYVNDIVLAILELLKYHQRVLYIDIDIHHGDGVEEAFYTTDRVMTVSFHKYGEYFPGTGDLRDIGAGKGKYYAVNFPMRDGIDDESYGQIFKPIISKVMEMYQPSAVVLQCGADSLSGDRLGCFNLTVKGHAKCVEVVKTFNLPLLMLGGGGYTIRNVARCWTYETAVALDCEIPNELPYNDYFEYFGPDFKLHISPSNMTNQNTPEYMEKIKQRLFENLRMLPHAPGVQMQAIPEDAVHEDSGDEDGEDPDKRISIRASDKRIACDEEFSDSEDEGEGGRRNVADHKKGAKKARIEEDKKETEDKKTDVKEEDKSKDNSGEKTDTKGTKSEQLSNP

[12] = molecular target: Histone deacetylase; experiment: Inhibition of HDAC in human HeLa cells nuclear extracts by fluorometric assay; assay type: cell-based
[13] = molecular target: T1, Protein deacetylase HDAC6 (Homo sapiens, UniProt Q9UBN7); experiment: Inhibition of HDAC6 by fluorometric assay
T1 sequence (Q9UBN7 whole entry): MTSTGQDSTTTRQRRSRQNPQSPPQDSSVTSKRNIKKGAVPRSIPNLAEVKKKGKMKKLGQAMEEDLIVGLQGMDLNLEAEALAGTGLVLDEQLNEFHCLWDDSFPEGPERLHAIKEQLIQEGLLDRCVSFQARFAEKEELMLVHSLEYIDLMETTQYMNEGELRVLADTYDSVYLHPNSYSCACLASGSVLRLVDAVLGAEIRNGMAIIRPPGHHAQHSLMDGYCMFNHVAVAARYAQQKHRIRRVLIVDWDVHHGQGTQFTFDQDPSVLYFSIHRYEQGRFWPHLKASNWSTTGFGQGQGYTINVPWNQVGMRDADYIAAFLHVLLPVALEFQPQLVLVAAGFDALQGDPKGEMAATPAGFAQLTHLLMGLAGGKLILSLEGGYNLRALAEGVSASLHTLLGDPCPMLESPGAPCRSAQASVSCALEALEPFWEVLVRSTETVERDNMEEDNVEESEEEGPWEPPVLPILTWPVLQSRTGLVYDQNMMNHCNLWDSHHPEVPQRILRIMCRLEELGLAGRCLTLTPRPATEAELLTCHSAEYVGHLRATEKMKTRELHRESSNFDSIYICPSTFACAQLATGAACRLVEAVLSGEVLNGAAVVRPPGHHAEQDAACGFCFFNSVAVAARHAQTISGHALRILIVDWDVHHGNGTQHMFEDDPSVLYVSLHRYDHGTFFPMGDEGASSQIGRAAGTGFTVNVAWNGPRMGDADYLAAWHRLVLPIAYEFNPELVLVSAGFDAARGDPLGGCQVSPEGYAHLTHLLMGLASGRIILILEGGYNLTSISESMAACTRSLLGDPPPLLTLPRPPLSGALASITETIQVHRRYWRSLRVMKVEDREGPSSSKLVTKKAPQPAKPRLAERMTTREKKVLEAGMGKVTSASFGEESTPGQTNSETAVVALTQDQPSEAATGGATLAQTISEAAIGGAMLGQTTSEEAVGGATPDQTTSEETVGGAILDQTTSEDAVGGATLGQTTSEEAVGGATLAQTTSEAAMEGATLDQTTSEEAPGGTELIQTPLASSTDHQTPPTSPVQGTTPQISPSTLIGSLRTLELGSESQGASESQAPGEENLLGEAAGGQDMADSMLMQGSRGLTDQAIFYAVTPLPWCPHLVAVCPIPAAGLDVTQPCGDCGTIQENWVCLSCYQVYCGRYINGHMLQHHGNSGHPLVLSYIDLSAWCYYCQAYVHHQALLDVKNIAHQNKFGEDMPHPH

[14] = molecular target: Histone deacetylase 1 (Homo sapiens, UniProt Q13547); experiment: Inhibition of HDAC1 by fluorometric assay
Histone deacetylase 1, sequence (Q13547 whole entry): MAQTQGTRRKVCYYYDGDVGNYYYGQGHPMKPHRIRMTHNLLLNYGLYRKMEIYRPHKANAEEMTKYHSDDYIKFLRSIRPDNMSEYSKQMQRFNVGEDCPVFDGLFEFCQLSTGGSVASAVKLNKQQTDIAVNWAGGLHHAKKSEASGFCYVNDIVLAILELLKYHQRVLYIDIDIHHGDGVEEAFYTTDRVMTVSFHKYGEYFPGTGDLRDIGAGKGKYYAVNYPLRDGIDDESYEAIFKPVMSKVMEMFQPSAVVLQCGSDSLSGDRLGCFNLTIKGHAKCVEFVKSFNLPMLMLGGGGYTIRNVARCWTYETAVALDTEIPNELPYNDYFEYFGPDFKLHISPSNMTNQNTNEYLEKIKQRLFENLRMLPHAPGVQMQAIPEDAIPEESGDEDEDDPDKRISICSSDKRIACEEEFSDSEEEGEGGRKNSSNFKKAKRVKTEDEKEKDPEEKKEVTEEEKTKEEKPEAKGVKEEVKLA

[15] = molecular target: T2, Histone deacetylase 8 (Homo sapiens, UniProt Q9BY41); experiment: Inhibition of HDAC8 by fluorometric assay
T2 sequence (Q9BY41 whole entry): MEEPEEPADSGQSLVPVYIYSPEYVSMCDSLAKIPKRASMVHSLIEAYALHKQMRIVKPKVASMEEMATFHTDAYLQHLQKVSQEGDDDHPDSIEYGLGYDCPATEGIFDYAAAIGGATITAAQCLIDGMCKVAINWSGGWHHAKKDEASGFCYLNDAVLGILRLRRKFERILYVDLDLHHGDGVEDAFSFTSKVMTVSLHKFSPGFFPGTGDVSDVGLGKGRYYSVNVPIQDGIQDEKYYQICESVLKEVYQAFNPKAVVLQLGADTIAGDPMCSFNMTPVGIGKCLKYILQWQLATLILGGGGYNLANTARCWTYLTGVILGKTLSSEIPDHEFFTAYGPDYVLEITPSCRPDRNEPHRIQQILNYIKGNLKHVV

Row | Compound | GI50 at 72 h [1] | GI50 [2] | GI50 [3] | GI50 [4] | GI50 at 72 h [5] | GI50 [6] | inhibition [7] | GI50 [8] | GI50 [9] | IC50 [10] | IC50 [11] | IC50 [12] | IC50 [13] | IC50 [14] | IC50 [15]
1 | O=C(NO)c1cccc(-c2cn(CSc3ccccc3)nn2)c1 | > 100 µM | 11 µM | 23 µM | 15 µM | > 100 µM | 6.4 µM | inactive | 7.6 µM | 12 µM |  |  |  |  |  | 
2 | O=C(NO)c1cccc(-c2cn(Cc3ccccc3)nn2)c1 |  |  |  |  |  |  | inactive |  |  | 30 µM | 65 µM | 37 µM | 7.9 µM | 41 µM | 0.35 µM
3 | COc1ccc(Cn2ccc3ccc(C(=O)NO)cc32)cc1 | 97 µM | 15 µM | > 100 µM | 25 µM | > 100 µM | 3.9 µM |  | 11 µM | 14 µM |  |  |  |  |  | 
4 | O=C(NO)c1cccc(-c2cn(CCc3ccsc3)nn2)c1 |  |  |  |  |  |  | inactive |  |  | > 100 µM | > 100 µM | 44 µM | 1.1 µM | > 100 µM | 0.1 µM
5 | O=C(NO)c1cccc(-c2cn(CCc3ccccc3)nn2)c1 | > 100 µM | 19 µM | 79 µM | 30 µM | > 100 µM | 27 µM | inactive | 11 µM | 39 µM | > 100 µM | 76 µM | 23 µM | 3.2 µM | > 100 µM | 0.18 µM
